Active and inactive are the calls of the source. No cut-off for these calls is given here.
Columns and labels:
[1] = molecular target: T1, Hepatocyte growth factor receptor (Homo sapiens, UniProt P08581); test: Inhibition of recombinant human His-tagged c-Met cytoplasmic domain (956 to 1390 residues) expressed in baculovirus expression system using poly (Glu,Tyr)4:1 as substrate after 60 mins by spectrophotometric analysis
Histone deacetylase 1 [2] = molecular target: T2, Histone deacetylase 1 (Homo sapiens, UniProt Q13547); test: Inhibition of recombinant human full length HDAC1 expressed in baculovirus infected Sf9 insect cells using biotinylated lysine 9 acetylated histone H3 (1 to 21 residues) as substrate incubated for 5 mins followed by substrate addition measured after 60 mins by HTRF assay
EBC-1 = test: Antiproliferative activity against human EBC1 cells after 72 hrs by SRB assay; format: functional, cell-based; conditions: EBC-1, 72 h
HCT-116 = test: Antiproliferative activity against human HCT116 cells after 72 hrs by SRB assay; format: functional, cell-based; conditions: HCT-116, 72 h
Histone deacetylase 1 [3] = molecular target: T2, Histone deacetylase 1; test: Potency index, ratio of chidamide IC50 to compound IC50 for recombinant human full length HDAC1 expressed in baculovirus infected Sf9 insect cells
[4] = molecular target: T1, Hepatocyte growth factor receptor; test: Inhibition of phosphorylation of c-MET at Tyr1234/1235 residues in human EBC1 cells after 24 hrs by Western blot analysis; format: cell-based
Method in brief: (§1)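 Intact EBC-1 cells were treated with the compound at several concentrations for 24 h. Protein levels were then read by immunoblotting with specific antibodies.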

[5] = molecular target: T1, Hepatocyte growth factor receptor; test: Inhibition of c-MET in human EBC1 cells assessed as decrease in Akt phosphorylation at Ser473 residues after 24 hrs by Western blot analysis; format: cell-based; method in brief: as §1
[6] = molecular target: T1, Hepatocyte growth factor receptor; test: Inhibition of c-MET in human EBC1 cells assessed as decrease in Erk1/2 phosphorylation at Thr202/Tyr204 residues after 24 hrs by Western blot analysis; format: cell-based; method in brief: as §1
Histone deacetylase 1 [7] = molecular target: T2, Histone deacetylase 1; test: Inhibition of HDAC1 in human EBC1 cells assessed as increase in p21 levels at 0.01 to 10 uM after 24 hrs by Western blot analysis; format: cell-based; method in brief: as §1
Histone deacetylase 1 [8] = molecular target: T2, Histone deacetylase 1; test: Inhibition of HDAC1 in human EBC1 cells assessed as increase in acetyl-Histone H3 levels at Lys9/Lys14 residues at 0.01 to 10 uM after 24 hrs by Western blot analysis; format: cell-based; method in brief: as §1
[9] = molecular target: T3, Protein deacetylase HDAC6 (Homo sapiens) (UniProt Q9UBN7); test: Inhibition of HDAC6 in human EBC1 cells assessed as […] in acetyl alpha-tubulin level at Lys40 at 0.01 to 10 uM after 24 hrs by Western blot analysis; format: cell-based
T3 sequence (whole entry): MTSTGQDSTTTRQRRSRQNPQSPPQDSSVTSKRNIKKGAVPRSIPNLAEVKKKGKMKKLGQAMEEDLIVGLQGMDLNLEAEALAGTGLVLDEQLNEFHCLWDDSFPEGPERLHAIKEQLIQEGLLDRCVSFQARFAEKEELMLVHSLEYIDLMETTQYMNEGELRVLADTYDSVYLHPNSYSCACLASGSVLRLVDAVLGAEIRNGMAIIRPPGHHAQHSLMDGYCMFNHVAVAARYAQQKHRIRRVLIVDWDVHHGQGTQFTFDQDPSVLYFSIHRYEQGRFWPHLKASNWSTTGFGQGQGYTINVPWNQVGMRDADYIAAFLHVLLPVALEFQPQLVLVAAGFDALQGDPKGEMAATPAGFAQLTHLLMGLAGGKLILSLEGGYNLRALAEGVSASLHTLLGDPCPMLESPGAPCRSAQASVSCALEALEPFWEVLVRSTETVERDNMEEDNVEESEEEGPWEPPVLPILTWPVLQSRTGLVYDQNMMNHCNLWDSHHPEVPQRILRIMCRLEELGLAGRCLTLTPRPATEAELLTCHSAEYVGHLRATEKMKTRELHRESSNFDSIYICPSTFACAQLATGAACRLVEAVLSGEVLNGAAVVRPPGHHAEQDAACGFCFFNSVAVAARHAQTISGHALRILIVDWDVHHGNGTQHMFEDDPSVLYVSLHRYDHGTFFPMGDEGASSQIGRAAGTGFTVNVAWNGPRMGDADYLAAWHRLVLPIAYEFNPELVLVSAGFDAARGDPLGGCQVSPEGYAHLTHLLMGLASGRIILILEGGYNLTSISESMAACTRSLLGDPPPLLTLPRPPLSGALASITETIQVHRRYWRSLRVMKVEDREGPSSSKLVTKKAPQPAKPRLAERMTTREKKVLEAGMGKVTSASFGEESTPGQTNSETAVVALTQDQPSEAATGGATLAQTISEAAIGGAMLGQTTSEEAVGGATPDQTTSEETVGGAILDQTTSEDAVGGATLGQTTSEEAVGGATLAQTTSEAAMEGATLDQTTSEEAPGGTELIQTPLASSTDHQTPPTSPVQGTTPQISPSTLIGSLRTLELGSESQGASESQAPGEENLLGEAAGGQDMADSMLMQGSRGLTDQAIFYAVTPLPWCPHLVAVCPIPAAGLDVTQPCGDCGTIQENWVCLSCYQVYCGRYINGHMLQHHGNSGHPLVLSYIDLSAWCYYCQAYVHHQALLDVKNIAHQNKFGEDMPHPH

T1 sequence (P08581 whole entry, the tested form may be a part): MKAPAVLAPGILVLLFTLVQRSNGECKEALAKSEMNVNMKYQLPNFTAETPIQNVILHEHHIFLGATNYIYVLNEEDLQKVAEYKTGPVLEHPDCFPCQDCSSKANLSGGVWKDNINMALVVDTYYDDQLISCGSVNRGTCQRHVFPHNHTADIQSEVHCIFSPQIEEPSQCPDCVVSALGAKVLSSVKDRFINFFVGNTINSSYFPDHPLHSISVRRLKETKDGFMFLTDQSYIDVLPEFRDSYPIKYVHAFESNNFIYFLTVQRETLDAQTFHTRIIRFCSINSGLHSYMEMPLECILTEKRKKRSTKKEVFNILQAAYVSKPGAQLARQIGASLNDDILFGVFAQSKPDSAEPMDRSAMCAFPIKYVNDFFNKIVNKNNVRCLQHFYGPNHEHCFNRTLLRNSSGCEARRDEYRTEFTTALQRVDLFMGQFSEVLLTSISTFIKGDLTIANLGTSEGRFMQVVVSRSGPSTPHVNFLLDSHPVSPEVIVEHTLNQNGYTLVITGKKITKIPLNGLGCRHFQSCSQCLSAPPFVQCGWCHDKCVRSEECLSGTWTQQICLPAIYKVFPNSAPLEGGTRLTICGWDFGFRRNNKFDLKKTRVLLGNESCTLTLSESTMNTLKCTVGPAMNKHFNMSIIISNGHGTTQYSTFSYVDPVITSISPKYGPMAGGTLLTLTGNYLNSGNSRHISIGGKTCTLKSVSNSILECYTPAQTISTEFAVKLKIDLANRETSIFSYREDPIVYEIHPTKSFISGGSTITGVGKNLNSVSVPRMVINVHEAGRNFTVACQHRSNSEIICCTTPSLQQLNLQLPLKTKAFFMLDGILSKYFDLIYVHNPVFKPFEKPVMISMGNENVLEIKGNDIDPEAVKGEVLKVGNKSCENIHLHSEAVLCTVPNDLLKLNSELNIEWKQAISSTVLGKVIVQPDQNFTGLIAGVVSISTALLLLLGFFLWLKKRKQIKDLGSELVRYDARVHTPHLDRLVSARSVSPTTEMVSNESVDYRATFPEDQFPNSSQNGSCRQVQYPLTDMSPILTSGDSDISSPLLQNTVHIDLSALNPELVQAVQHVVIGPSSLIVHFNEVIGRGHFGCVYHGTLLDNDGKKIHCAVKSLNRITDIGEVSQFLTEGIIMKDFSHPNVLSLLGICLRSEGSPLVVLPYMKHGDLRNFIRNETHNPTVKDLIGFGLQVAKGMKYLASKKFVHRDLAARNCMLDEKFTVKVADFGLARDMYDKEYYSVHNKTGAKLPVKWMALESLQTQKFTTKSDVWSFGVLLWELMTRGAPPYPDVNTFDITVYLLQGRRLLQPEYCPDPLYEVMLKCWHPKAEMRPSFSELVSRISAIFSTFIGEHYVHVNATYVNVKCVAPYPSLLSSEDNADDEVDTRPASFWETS
T2 sequence (Q13547 whole entry, the tested form may be a part): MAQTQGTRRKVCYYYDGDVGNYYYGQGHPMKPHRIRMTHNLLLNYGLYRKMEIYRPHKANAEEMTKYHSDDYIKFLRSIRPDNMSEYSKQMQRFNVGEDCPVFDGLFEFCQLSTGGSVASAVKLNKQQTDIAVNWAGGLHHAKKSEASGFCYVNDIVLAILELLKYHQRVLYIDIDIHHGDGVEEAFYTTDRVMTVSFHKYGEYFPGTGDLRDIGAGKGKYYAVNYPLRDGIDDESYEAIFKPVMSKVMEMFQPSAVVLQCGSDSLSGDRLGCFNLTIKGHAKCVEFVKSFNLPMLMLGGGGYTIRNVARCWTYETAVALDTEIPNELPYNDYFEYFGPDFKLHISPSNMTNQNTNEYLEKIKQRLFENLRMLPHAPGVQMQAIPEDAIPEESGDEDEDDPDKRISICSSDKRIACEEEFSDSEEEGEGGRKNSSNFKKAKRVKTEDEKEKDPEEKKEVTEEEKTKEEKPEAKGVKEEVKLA

O=c1ccc(-n2ccc3ccc(F)cc32)nn1CCOc1ccnc2cc(OCCCN3CCOCC3)ccc12
IC50 [1]: 0.00084 µM | IC50 (Histone deacetylase 1 [2]): > 1 µM | IC50 (EBC-1): 0.06 µM | IC50 (HCT-116): > 10 µM

Cn1cc(-c2ccc(=O)n(CCOc3ccnc4cc(OCCCCCC(=O)Nc5ccccc5N)ccc34)n2)cn1
IC50 [1]: 0.00096 µM | IC50 (Histone deacetylase 1 [2]): 0.221 µM | IC50 (EBC-1): 0.37 µM | IC50 (HCT-116): 7 µM

Cn1cc(-c2ccc(=O)n(CCOc3ccnc4cc(OCCCC(=O)NO)ccc34)n2)cn1
IC50 [1]: 0.001 µM | IC50 (Histone deacetylase 1 [2]): > 1 µM | IC50 (EBC-1): 0.87 µM | IC50 (HCT-116): > 10 µM

Cn1cc(-c2ccc(=O)n(CCOc3ccnc4cc(C(=O)Nc5ccccc5N)ccc34)n2)cn1
IC50 [1]: 0.037 µM | IC50 (Histone deacetylase 1 [2]): > 1 µM | IC50 (EBC-1): > 10 µM | IC50 (HCT-116): > 10 µM

Nc1cc(F)ccc1NC(=O)c1ccc(CNC(=O)/C=C/c2cccnc2)cc1 [TUCIDINOSTAT]
IC50 (EBC-1): 2.9 µM | IC50 (HCT-116): 7.8 µM

Cn1cc(-c2ccc(=O)n(CCOc3ccnc4cc(OCc5ccc(/C=C/C(=O)Nc6ccccc6N)cc5)ccc34)n2)cn1
IC50 [1]: 0.0011 µM | IC50 (Histone deacetylase 1 [2]): > 1 µM | IC50 (EBC-1): 0.49 µM | IC50 (HCT-116): > 10 µM

Cn1cc(-c2ccc(=O)n(CCOc3ccnc4cc(OCc5ccc(C(=O)Nc6ccccc6N)cc5)ccc34)n2)cn1
IC50 [1]: 0.00044 µM | IC50 (Histone deacetylase 1 [2]): 0.156 µM | IC50 (EBC-1): 0.042 µM | IC50 (HCT-116): 1.8 µM

Cn1cc(-c2ccc(=O)n(CCOc3ccnc4cc(OCCCCCS)ccc34)n2)cn1
IC50 [1]: 0.0015 µM | IC50 (Histone deacetylase 1 [2]): 0.329 µM | IC50 (EBC-1): 0.64 µM | IC50 (HCT-116): > 10 µM

Cn1cc(-c2ccc(=O)n(CCOc3ccnc4cc(Nc5ccc(C(=O)Nc6ccccc6N)nc5)ccc34)n2)cn1
IC50 [1]: 0.0037 µM | IC50 (Histone deacetylase 1 [2]): 0.129 µM | IC50 (EBC-1): 0.45 µM | IC50 (HCT-116): > 10 µM

Cn1cc(-c2ccc(=O)n(CCOc3ccnc4cc(-c5ccc(C(=O)Nc6ccccc6N)s5)ccc34)n2)cn1
IC50 [1]: 0.0013 µM | IC50 (Histone deacetylase 1 [2]): 0.467 µM | IC50 (EBC-1): 0.12 µM | IC50 (HCT-116): > 10 µM

Cn1cc(-c2ccc(=O)n(CCOc3ccnc4cc(OCCCCCC(=O)NO)ccc34)n2)cn1
IC50 [1]: 0.00073 µM | IC50 (Histone deacetylase 1 [2]): 0.216 µM | IC50 (EBC-1): 0.46 µM | IC50 (HCT-116): > 10 µM

Cn1cc(-c2ccc(=O)n(CCOc3ccnc4cc(OCCCOc5ccc(C(=O)Nc6ccccc6N)nc5)ccc34)n2)cn1
IC50 [1]: 0.00071 µM | IC50 (Histone deacetylase 1 [2]): 0.038 µM | IC50 (EBC-1): 0.058 µM | IC50 (HCT-116): 1.3 µM | Ratio IC50 (Histone deacetylase 1 [3]): 4 | inhibition [4]: Dose-dependent effect | inhibition [5]: Dose-dependent effect | inhibition [6]: Dose-dependent effect | inhibition (Histone deacetylase 1 [7]): Active | inhibition (Histone deacetylase 1 [8]): Active | inhibition [9]: inactive

Cn1cc(-c2ccc(=O)n(CCOc3ccnc4cc(OCc5ccc(/C=C/C(=O)Nc6ccccc6N)nc5)ccc34)n2)cn1
IC50 [1]: 0.00063 µM | IC50 (Histone deacetylase 1 [2]): 0.625 µM | IC50 (EBC-1): 0.046 µM | IC50 (HCT-116): 7.9 µM

CC(=O)CCCCCOc1ccc2c(OCCn3nc(-c4cnn(C)c4)ccc3=O)ccnc2c1
IC50 [1]: 0.001 µM | IC50 (Histone deacetylase 1 [2]): > 1 µM | IC50 (EBC-1): 0.025 µM | IC50 (HCT-116): > 10 µM

CNC(=O)CCCCCOc1ccc2c(OCCn3nc(-c4cnn(C)c4)ccc3=O)ccnc2c1
IC50 [1]: 0.0012 µM | IC50 (Histone deacetylase 1 [2]): > 1 µM | IC50 (EBC-1): 0.079 µM | IC50 (HCT-116): > 10 µM

Cn1cc(-c2ccc(=O)n(CCOc3ccnc4cc(OCCCCC(=O)NO)ccc34)n2)cn1
IC50 [1]: 0.00096 µM | IC50 (Histone deacetylase 1 [2]): > 1 µM | IC50 (EBC-1): 0.37 µM | IC50 (HCT-116): > 10 µM

Cn1cc(-c2ccc(=O)n(CCOc3ccnc4cc(OCCCCCCC(=O)NO)ccc34)n2)cn1
IC50 [1]: 0.00054 µM | IC50 (Histone deacetylase 1 [2]): 0.018 µM | IC50 (EBC-1): 0.21 µM | IC50 (HCT-116): > 10 µM

Cn1cc(-c2ccc(=O)n(CCOc3ccnc4cc(OCc5ccc(CCC(=O)Nc6ccccc6N)cc5)ccc34)n2)cn1
IC50 [1]: 0.0051 µM | IC50 (Histone deacetylase 1 [2]): > 1 µM | IC50 (EBC-1): 0.21 µM | IC50 (HCT-116): > 10 µM
